Measured values reported in ChEMBL document CHEMBL4152234, “Aminobenzothiazole derivatives stabilize the thermolabile p53 cancer mutant Y220C and show anticancer activity in p53-Y220C cell lines” (Eur J Med Chem, 2018).
One block for each molecule: values may come before it. Activity calls are given as the source filed them. No cut-off for these calls is given here.

Key:
[1] = Solubility of the compound in water; assay type: physicochemical; conditions: buffer
[2] = molecular target: T1, Cellular tumor antigen p53 (Homo sapiens, UniProt P04637, Y220C); assay: Binding affinity to p53 Y220C mutant (unknown origin)
[3] = test system: Cellular tumor antigen p53 (Homo sapiens), P04637 [Y220C]; assay: Binding affinity to p53 Y220C mutant (unknown origin) assessed as change in melting temperature at 1 mM
Huh-7 [4] = assay: Antiproliferative activity against human HuH7 cells harboring p53 Y220C mutant after 72 hrs by CellTiter-Glo assay; assay type: functional, cell-based; conditions: Huh-7, 72 h
In short: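 Cells were exposed to compound for 72 h and viability read by CellTiter-Fluor or CellTiter-Glo 2.0. Quadruplicate technical replicates, normalized to blank (viability = 1) and no-cell (viability = 0) controls. Confirmed in at least 2 independent biological replicates. IC50 derived from the dose-response data.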

Huh-7 [5] = assay: Antiproliferative activity against p53 Y220C mutant knockout human HuH7 cells up to 120 uM after 72 hrs by CellTiter-Glo assay; assay type: functional, cell-based
[6] = test system: Cellular tumor antigen p53 (Homo sapiens), P04637 [Y220C]; assay: Binding affinity to p53 Y220C mutant (unknown origin) assessed as change in melting temperature
[7] = test system: Cellular tumor antigen p53 (Homo sapiens), P04637 [Y220C]; assay: Binding affinity to p53 Y220C mutant (unknown origin) assessed as change in melting temperature at 250 uM
[8] = molecular target: T1, Cellular tumor antigen p53; assay: Binding affinity to N-terminal His6-tagged p53 DNA binding domain Y220C mutant (94 to 312 residues) (unknown origin) expressed in Escherichia coli C41 by ITC

solubility [1]: Insoluble
Compound: CN(C)CCNC(=O)c1cc(I)c(-n2cccc2)c(I)c1O

Kd [2]: 820 µM
solubility [1]: Soluble
ΔTm [3]: 0.6 °C
Compound: O=C(O)c1cc(I)cc(I)c1O

solubility [1]: Insoluble
Compound: COC(=O)c1cc(I)c(-n2cccc2)c(I)c1O

IC50 (Huh-7 [4]): 150 µM
Compound: CCCSc1cc(C(=O)O)c(O)c(I)c1-n1cccc1

solubility [1]: Insoluble
Compound: CCN(CC)c1nc2c(C(=O)OC)c(O)c(I)c(-n3cccc3)c2s1

Compound: CCN(CC)c1nc2c(C(=O)O)c(O)c(I)c(-n3cccc3)c2s1
Activity (Huh-7 [5]): inactive

solubility [1]: Insoluble
Compound: CNC(=O)c1cc(I)c(-n2cccc2)c(I)c1O

ΔTm [6]: 4 °C
Compound: CCN(CC)C1CCN(Cc2cc(C#CCNc3ccccc3)cc(I)c2O)CC1

Kd [2]: 21 µM
solubility [1]: Soluble
ΔTm [7]: 1.8 °C
Kd [8]: 21 µM
Compound: O=C(O)c1cc(I)c(-n2cccc2)c(I)c1O
